Measured values as given in PMC7051832 (ACS chemical biology, 2019).

Assays:
interleukin-1β (IL-1β) = interleukin-1β (IL-1β) (Homo sapiens, UniProt P01584); assay: Reverse micelle; assay type: binding; conditions: RM encapsulated IL-1β
[1] = target: E. coli dihydrofolate reductase (ecDHFR) (Escherichia coli, UniProt P0ABQ4); assay: NMR 15N-HSQC titration of model fragments binding to ecDHFR
How it was run: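 15N-ecDHFR at 100 μM, in bulk buffer (20 mM Tris pH 8.5, 100 mM NaCl, 10 mM DTT, 0.02% azide) or in reverse micelles (52.5 mM 10MAG, 18 mM LDAO, 4.5 mM DTAB, hexanol, pentane; W0 15; 5 mM in water core). Titrated with fragment. 15N-HSQC at 25 °C, 1024 × 64 complex points, 32 scans. Chemical shift perturbations fitted for Kd; error from fitting.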

Sequence of E. coli dihydrofolate reductase (ecDHFR) (P0ABQ4 whole entry, the tested form may be a part): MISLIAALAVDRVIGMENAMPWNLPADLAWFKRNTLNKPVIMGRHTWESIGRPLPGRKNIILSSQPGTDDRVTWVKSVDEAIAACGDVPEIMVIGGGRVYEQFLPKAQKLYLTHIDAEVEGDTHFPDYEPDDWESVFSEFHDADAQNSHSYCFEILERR
Sequence of interleukin-1β (IL-1β) (P01584 117-269): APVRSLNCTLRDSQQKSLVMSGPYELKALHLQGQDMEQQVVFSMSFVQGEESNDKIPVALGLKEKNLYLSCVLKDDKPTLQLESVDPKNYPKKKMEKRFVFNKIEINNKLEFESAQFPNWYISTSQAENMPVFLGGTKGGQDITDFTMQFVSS

| Compound | binding sites on the protein surface (interleukin-1β (IL-1β)) | Kd ([1]; binding to ecDHFR, natural cofactor, NMR titration) | degree of saturation of the protein ([1]; same absolute amounts of protein and ligand, both bulk and RM samples) |
| --- | --- | --- | --- |
| OCc1ccc2nccn2c1 [imidazo[1,2-a]pyridine-6-ylmethanol] | bound to multiple sites on the protein surface | – | – |
| NC(=O)c1ccc[n+]([C@@H]2O[C@H](COP(=O)([O-])OP(=O)(O)OC[C@H]3O[C@@H](n4cnc5c(N)ncnc54)[C@H](OP(=O)(O)O)[C@@H]3O)[C@@H](O)[C@H]2O)c1 [NADP^+] | – | 9 ± 2 µM | saturated the enzyme in both bulk and RM samples |
